64 molecules from ChEMBL document CHEMBL1146721, “Discovery and structure-activity relationship of coumarin derivatives as TNF-alpha inhibitors” (Bioorg Med Chem Lett, 2004) can be followed below.

Broadly, the IC50 is the midpoint of a concentration-inhibition curve. Low values mean inhibition by little substance, high ones a need for much substance. The term inhibition in vivo denotes the percentage by which the read-out fell short of the control. Low values mean little suppression, high ones strong suppression.

Where only a bound is given, the exact number is not on record here.

The test system of one assay is PBMC. Kind of assay: In vitro inhibition of tumor necrosis factor alpha production in LPS-challenged human peripheral blood mononuclear cells. Format: functional, cell-based. The essentials: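 Human PBMC at 5 × 10⁵ cells/mL in RPMI1640 with 5% heat-inactivated FCS and antibiotics, pretreated with compound in DMSO for 60 min at 37 °C. Then stimulated with Salmonella minnesota R595 LPS (final 100 ng/mL) and cultured overnight. Supernatant TNF-α measured by human TNF-α ELISA; IC50 derived.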

Assay [1] relates to Rattus norvegicus. Kind of assay: Tested in vivo for inhibition of serum tumor necrosis factor alpha production in rats at 100 mg/kg subcutaneous dose. As to conditions: sc. In kind it is functional. The essentials:
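LPS (E. coli B055/B5, 0.1 mg/kg) challenge given […] sc compound, usually in 20% EtOH/80% PEG400; pyridine-containing compounds given in saline as in situ HCl salts. Serum TNF-α measured by ELISA 90 min later. Percent inhibition at 100 mg/kg calculated against an untreated control.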

Assay [2] concerns Rattus norvegicus. The experiment in a line: Tested in vivo for inhibition of serum tumor necrosis factor alpha production in rats at 100 ug/kg subcutaneous dose. As to conditions: sc. In kind it is functional. The method in brief: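 LPS (E. coli B055/B5, 0.1 mg/kg) challenge given […] subcutaneous test compound, usually in 20% EtOH/80% PEG400; pyridine-containing compounds were given in saline as HCl salts formed in situ. Serum TNF-α was measured by ELISA 90 min later. Percent inhibition was calculated against an untreated control.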

In the assay on PBMC, `Cc1c(Cc2ccccc2)c(=O)oc2c(C)c(OC(=O)N(C)C)ccc12` showed an IC50 of 10.3 µM. Regarding `Cc1c(Cc2ccccc2)c(=O)oc2cc(OC(=O)N(C)C)c(I)cc12`, the IC50 in the assay with PBMC came to 0.06 µM. In the assay on PBMC, `CN(C)C(=O)Oc1ccc2c(CC(O)c3ccc(C#N)cc3)c(Cc3ccccc3)c(=O)oc2c1` (stereo not drawn) had an IC50 of 28.3 µM. Against the preceding molecule, the IC50 is about 470-fold higher. For the molecule `Cc1c(Cc2cccnc2)c(=O)oc2cc(OC(=O)N(C)C)ccc12`, testing at 100 mg/kg in the assay with Rattus norvegicus [1] gave an inhibition in vivo of 86%. For the same molecule, the IC50 in the assay on PBMC was 2.7 µM. On to `Cc1c(-c2ccc(N)cc2)c(=O)oc2cc(OC(=O)N(C)C)ccc12`, for which the IC50 with PBMC was determined as 5.2 µM. In the assay with PBMC, `CN(C)C(=O)Oc1ccc2c(-c3ccc(F)cc3)c(Cc3ccccc3)c(=O)oc2c1` gave an IC50 of 41.7 µM. Turning to `Cc1c(Cc2ccccc2)c(=O)oc2cc(OC(=O)N(C)C)c(C#N)cc12`, the IC50 in the assay with PBMC came out at 0.85 µM. In the case of `CN(C)C(=O)Oc1ccc2cc(Cc3ccccc3)c(=O)oc2c1`, the IC50 with PBMC is more than 50 µM. Still for that read-out and setting: for `CCc1c(Cc2ccccc2)c(=O)oc2cc(OC(=O)N(C)C)ccc12` the value was 1.7 µM; for `C=CCCC(O)Cc1c(Cc2ccccc2)c(=O)oc2cc(OC(=O)N(C)C)ccc12` (stereo not drawn), 48.4 µM. In turn, `Cc1c(Cc2ccccc2)c(=O)oc2cc(OC(=O)N(C)C)c(C(=O)O)cc12` yielded an IC50 in the assay on PBMC of more than 50 µM. `CCOC(=O)CC(=O)Nc1cccc(Cc2c(C)c3cc(Cl)c(OC(=O)N(C)C)cc3oc2=O)c1` registered an IC50 in the assay with PBMC of 0.05 µM. For `CN(C)C(=O)Oc1ccc2c(CCO)c(Cc3ccccc3)c(=O)oc2c1`, the IC50 with PBMC stood at 2.1 µM.

For the molecule `CN(C)C(=O)Oc1ccc2c(CCc3ccccc3)c(Cc3ccccc3)c(=O)oc2c1`, the IC50 in the assay on PBMC is more than 50 µM. `COC(=O)c1ccc(-c2c(C)c3ccc(OC(=O)N(C)C)cc3oc2=O)cc1` returned an IC50 with PBMC not below 50 µM. In turn, `CN(C)C(=O)Oc1ccc2c(C(F)(F)F)c(Cc3ccc(F)cc3)c(=O)oc2c1` gave an IC50 with PBMC of more than 50 µM. On the same count and under the same terms, for `COc1cc2c(C)c(Cc3ccccc3)c(=O)oc2cc1OC(=O)N(C)C` the value was 0.58 µM.

In the case of `Cc1c(CCc2ccccc2)c(=O)oc2cc(OC(=O)N(C)C)ccc12`, the IC50 in the assay on PBMC was more than 50 µM.

In turn, `CN(C)C(=O)Oc1ccc2c(CC(O)c3nccs3)c(Cc3ccccc3)c(=O)oc2c1` (stereo not drawn) returned an IC50 in the assay on PBMC of 16.5 µM. On the same count and under the same terms, for `Cc1c(Cc2ccccc2)c(=O)oc2cc(OC(=O)N(C)C)c([N+](=O)[O-])cc12` the value was 0.12 µM; for `CCCCCc1c(C)c2ccc(OC(=O)N(C)C)cc2oc1=O`, 22.8 µM. With `COc1cc(OC(=O)N(C)C)cc2oc(=O)c(Cc3ccccc3)c(C)c12`, the IC50 with PBMC was more than 50 µM. On to `Cc1c(Cc2ccccc2)c(=O)oc2cc(OC(=O)N(C)C)c(C=O)cc12`, for which, in the assay with PBMC, the midpoint of inhibition, the IC50, lay at 9.8 µM. This counts as single-digit micromolar. Consider `Cc1c(CN2CCOCC2)c(=O)oc2cc(OC(=O)N(C)C)ccc12`, for which the IC50 in the assay on PBMC was more than 50 µM.

With `Cc1cc(=O)oc2cc(OC(=O)N(C)C)ccc12`, the IC50 with PBMC was more than 50 µM.

The molecule `Cc1c(CN2CCCCC2)c(=O)oc2cc(OC(=O)N(C)C)ccc12` displayed an IC50 in the assay with PBMC of more than 50 µM. Consider `CCc1cc2c(C)c(Cc3ccccc3)c(=O)oc2cc1OC(=O)N(C)C`, for which, in the assay on PBMC, the midpoint of inhibition, the IC50, lay at 4.6 µM. Still for that read-out and setting: the result for `CN(C)C(=O)Oc1ccc2c(C(=O)O)c(Cc3ccccc3)c(=O)oc2c1` reads more than 50 µM; that for `Cc1c(CC2CCCCC2)c(=O)oc2cc(OC(=O)N(C)C)ccc12`, 7.2 µM; that for `Cc1c(Cc2ccccn2)c(=O)oc2cc(OC(=O)N(C)C)ccc12`, 6.5 µM. Same read-out and setting: for `CN(C)C(=O)Oc1ccc2c(CC(O)C3CCCCC3)c(Cc3ccccc3)c(=O)oc2c1` (stereo not drawn) the value was more than 50 µM; for `Cc1c(-c2cccc(C(F)(F)F)c2)c(=O)oc2cc(OC(=O)N(C)C)ccc12`, more than 50 µM. Take `CN(C)C(=O)Oc1ccc2c(-c3ccncc3)c(Cc3ccccc3)c(=O)oc2c1`: the IC50 with PBMC is 4.9 µM. Molecule `Cc1c(Cc2ccc(F)cc2)c(=O)oc2cc(OC(=O)N(C)C)ccc12` came in with an inhibition in vivo at 100 mg/kg in the assay on Rattus norvegicus [1] of 42%. The molecule also returned an IC50 with PBMC of 0.32 µM.

Regarding `CN(C)C(=O)Oc1ccc2c(-c3ccccc3F)c(Cc3ccccc3)c(=O)oc2c1`, the IC50 in the assay on PBMC stood at 4.9 µM.

`CN(C)C(=O)Oc1ccc2c(-c3ccccc3)c(Cc3ccc(F)cc3)c(=O)oc2c1` returned a 50% inhibitory concentration (IC50) in the assay on PBMC of 1.7 µM.

In the assay on PBMC, `Cc1c(-c2ccc(C(F)(F)F)cc2)c(=O)oc2cc(OC(=O)N(C)C)ccc12` had an IC50 of more than 50 µM. Regarding `Cc1c(C)c2ccc(OC(=O)N(C)C)cc2oc1=O`, the IC50 with PBMC is not below 50 µM. Same read-out and setting: the result for `COc1ccccc1-c1c(C)c2ccc(OC(=O)N(C)C)cc2oc1=O` reads 7.5 µM. Same read-out and setting: the result for `COC(=O)c1cccc(-c2c(C)c3ccc(OC(=O)N(C)C)cc3oc2=O)c1` reads 1.7 µM; that for `Cc1c(Cc2ccccc2)c(=O)oc2cc(OC(=O)N(C)C)c(C(C)C)cc12`, 40.1 µM; that for `Cc1cc2c(C)c(Cc3ccccc3)c(=O)oc2cc1OC(=O)N(C)C`, 0.4 µM. Still for that read-out and setting: for `CCCCCCc1c(C)c2ccc(OC(=O)N(C)C)cc2oc1=O` the value was 25.4 µM; for `CCCCc1c(C)c2ccc(OC(=O)N(C)C)cc2oc1=O`, 24.7 µM. Molecule `Cc1c(-c2ccccc2)c(=O)oc2cc(OC(=O)N(C)C)ccc12` showed a concentration for half-maximal inhibition (IC50) with PBMC of more than 50 µM. Molecule `Cc1c(Cc2ccccc2)c(=O)oc2cc(OC(=O)N(C)C)c(Cl)cc12` showed an inhibition in vivo at 100 mg/kg with Rattus norvegicus [1] of 57%. Besides, the IC50 with PBMC is 0.09 µM. `CCCc1c(Cc2ccccc2)c(=O)oc2cc(OC(=O)N(C)C)ccc12` registered an IC50 in the assay on PBMC of 0.78 µM. On the same count and under the same terms, the result for `CN(C)C(=O)Oc1ccc2c(-c3ccccn3)c(Cc3ccccc3)c(=O)oc2c1` reads 18.7 µM; that for `COc1cccc(-c2c(C)c3ccc(OC(=O)N(C)C)cc3oc2=O)c1`, 3.2 µM; that for `Cc1c(Cc2ccccc2)c(=O)oc2cc(OC(=O)N(C)C)cc(F)c12`, 0.44 µM. In the case of `CC(=O)Nc1cccc(Cc2c(C)c3cc(Cl)c(OC(=O)N(C)C)cc3oc2=O)c1`, the IC50 with PBMC stood at 0.31 µM. The IC50 values of the last two molecules are within 1.5-fold of each other. As for `Cc1c(-c2cccc(N)c2)c(=O)oc2cc(OC(=O)N(C)C)ccc12`, 2.7 µM corresponded to half-maximal inhibition with PBMC (IC50). This IC50 is about 8.7-fold higher than that of the molecule before.

As to `Cc1c(Cc2ccncc2)c(=O)oc2cc(OC(=O)N(C)C)c(Cl)cc12`, the IC50 in the assay with PBMC stood at 0.13 µM. Compared with the last molecule, the IC50 is about 21-fold lower. On the same count and under the same terms, the result for `CN(C)C(=O)Oc1ccc2c(-c3ccc(C(F)(F)F)cc3)c(Cc3ccccc3)c(=O)oc2c1` reads more than 50 µM; that for `CN(C)C(=O)Oc1ccc2c(-c3cccc(C(F)(F)F)c3)c(Cc3ccccc3)c(=O)oc2c1`, more than 50 µM; that for `Cc1c(Cc2ccccc2)c(=O)oc2cc(OC(=O)N(C)C)ccc12`, 1.8 µM.

`Cc1c(Cc2cccnc2)c(=O)oc2cc(OC(=O)N(C)C)c(Cl)cc12` displayed an inhibition in vivo at 100 mg/kg in the assay with Rattus norvegicus [1] of 86%. The IC50 in the assay with PBMC turned out to be 0.45 µM. On to `Cc1c(-c2ccccc2N)c(=O)oc2cc(OC(=O)N(C)C)ccc12`, for which half-maximal inhibition in the assay on PBMC (IC50) was put at 2.1 µM. The molecule `Cc1c(Cc2ccncc2)c(=O)oc2cc(OC(=O)N(C)C)ccc12` came in with an IC50 in the assay on PBMC of 1.3 µM. Take `Cc1c(Cc2ccccc2)c(=O)oc2cc(OC(=O)N(C)C)c(Br)cc12`: in the assay with PBMC, inhibition was half-maximal at 0.06 µM (IC50). `Cc1c(-c2ccccc2C(F)(F)F)c(=O)oc2cc(OC(=O)N(C)C)ccc12`: the IC50 in the assay with PBMC is not below 50 µM. In turn, `COc1ccc(-c2c(C)c3ccc(OC(=O)N(C)C)cc3oc2=O)cc1` gave an IC50 with PBMC of 5.6 µM. Same read-out and setting: for `CCCc1c(Cc2ccc(F)cc2)c(=O)oc2cc(OC(=O)N(C)C)ccc12` the value was 1.2 µM. For the molecule `C[C@@H]1C[C@H]2[C@@H]3CCC4=CC(=O)C=C[C@]4(C)[C@@]3(F)[C@@H](O)C[C@]2(C)[C@@]1(O)C(=O)CO` [DEXAMETHASONE], testing at 0.1 mg/kg in the assay with Rattus norvegicus [2] gave an inhibition in vivo of 99%.
